Test results taken from ChEMBL document CHEMBL4814044, “Design and synthesis, biological evaluation of bis-(1,2,3- and 1,2,4)-triazole derivatives as potential antimicrobial and antifungal agents” (2021).
Active and inactive are the calls of the source. No cut-off for these calls is given here.

Key:
Assay type in all cases: functional
[1] = system: Aspergillus niger; assay: Antifungal activity against Aspergillus niger MTCC 404 assessed as zone of inhibition at 14.8 uM incubated for 2 days by cross streak plate method; settings: MTCC 404, 48 h, time 2 day, read-out: IZ
Procedure, shortened: (§1)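 Fungal strain (A. niger MTCC 404 or S. cerevisiae MTCC 1344) was incubated with the compound for 2 days at 37 °C. Growth inhibition was then assessed by the cross streak plate method.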

[2] = system: Escherichia coli; assay: Antibacterial activity against Escherichia coli MTCC 443 assessed as bacterial growth inhibition by microdilution method
Procedure, shortened: (§2)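 Broth microdilution against Gram-positive and Gram-negative strains. The endpoint is the minimal inhibitory concentration, in µg/ml.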

[3] = system: Aspergillus niger; assay: Antifungal activity against Aspergillus niger MTCC 404 assessed as zone of inhibition at 22.2 uM incubated for 2 days by cross streak plate method; settings: MTCC 404, 48 h, time 2 day, read-out: IZ; procedure, shortened: as §1
[4] = Antioxidant activity assessed as DPPH radical scavenging activity
[5] = system: Aspergillus niger; assay: Antifungal activity against Aspergillus niger MTCC 404 assessed as zone of inhibition at 29.7 uM incubated for 2 days by cross streak plate method; settings: MTCC 404, 48 h, time 2 day, read-out: IZ; procedure, shortened: as §1
[6] = system: Pseudomonas aeruginosa; assay: Antibacterial activity against Pseudomonas aeruginosa MTCC 424 assessed as bacterial growth inhibition by microdilution method; procedure, shortened: as §2
[7] = system: Saccharomyces cerevisiae; assay: Antifungal activity against Saccharomyces cerevisiae MTCC 1344 assessed as zone of inhibition at 29.7 uM incubated for 2 days by cross streak plate method; settings: MTCC 1344, 48 h, time 2 day, read-out: IZ; procedure, shortened: as §1
[8] = system: Saccharomyces cerevisiae; assay: Antifungal activity against Saccharomyces cerevisiae MTCC 1344 assessed as zone of inhibition at 14.8 uM incubated for 2 days by cross streak plate method; settings: MTCC 1344, 48 h, time 2 day, read-out: IZ; procedure, shortened: as §1
[9] = system: Staphylococcus aureus; assay: Antibacterial activity against Staphylococcus aureus MTCC 96 assessed as bacterial growth inhibition by microdilution method; procedure, shortened: as §2
[10] = system: Saccharomyces cerevisiae; assay: Antifungal activity against Saccharomyces cerevisiae MTCC 1344 assessed as zone of inhibition at 22.2 uM incubated for 2 days by cross streak plate method; settings: MTCC 1344, 48 h, time 2 day, read-out: IZ; procedure, shortened: as §1
[11] = system: Bacillus subtilis; assay: Antibacterial activity against Bacillus subtilis MTCC 441 assessed as bacterial growth inhibition by microdilution method; procedure, shortened: as §2
[12] = system: Saccharomyces cerevisiae; assay: Antifungal activity against Saccharomyces cerevisiae MTCC 1344 assessed as zone of inhibition at 17.2 uM incubated for 2 days by cross streak plate method; settings: MTCC 1344, 48 h, time 2 day, read-out: IZ; procedure, shortened: as §1
[13] = system: Aspergillus niger; assay: Antifungal activity against Aspergillus niger MTCC 404 assessed as zone of inhibition at 34.5 uM incubated for 2 days by cross streak plate method; settings: MTCC 404, 48 h, time 2 day, read-out: IZ; procedure, shortened: as §1
[14] = system: Aspergillus niger; assay: Antifungal activity against Aspergillus niger MTCC 404 assessed as zone of inhibition at 17.2 uM incubated for 2 days by cross streak plate method; settings: MTCC 404, 48 h, time 2 day, read-out: IZ; procedure, shortened: as §1
[15] = system: Saccharomyces cerevisiae; assay: Antifungal activity against Saccharomyces cerevisiae MTCC 1344 assessed as zone of inhibition at 25.9 uM incubated for 2 days by cross streak plate method; settings: MTCC 1344, 48 h, time 2 day, read-out: IZ; procedure, shortened: as §1
[16] = system: Aspergillus niger; assay: Antifungal activity against Aspergillus niger MTCC 404 assessed as zone of inhibition at 25.9 uM incubated for 2 days by cross streak plate method; settings: MTCC 404, 48 h, time 2 day, read-out: IZ; procedure, shortened: as §1
[17] = system: Saccharomyces cerevisiae; assay: Antifungal activity against Saccharomyces cerevisiae MTCC 1344 assessed as zone of inhibition at 34.5 uM incubated for 2 days by cross streak plate method; settings: MTCC 1344, 48 h, time 2 day, read-out: IZ
Procedure, shortened: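 S. cerevisiae MTCC 1344 cultures were incubated for 2 days at 37 °C and then tested by the cross streak plate method.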

[18] = system: Aspergillus niger; assay: Antifungal activity against Aspergillus niger MTCC 404 assessed as zone of inhibition at 31.2 uM incubated for 2 days by cross streak plate method; settings: MTCC 404, 48 h, time 2 day, read-out: IZ; procedure, shortened: as §1
[19] = system: Aspergillus niger; assay: Antifungal activity against Aspergillus niger MTCC 404 assessed as zone of inhibition at 23.4 uM incubated for 2 days by cross streak plate method; settings: MTCC 404, 48 h, time 2 day, read-out: IZ; procedure, shortened: as §1
[20] = system: Saccharomyces cerevisiae; assay: Antifungal activity against Saccharomyces cerevisiae MTCC 1344 assessed as zone of inhibition at 15.6 uM incubated for 2 days by cross streak plate method; settings: MTCC 1344, 48 h, time 2 day, read-out: IZ; procedure, shortened: as §1
[21] = system: Saccharomyces cerevisiae; assay: Antifungal activity against Saccharomyces cerevisiae MTCC 1344 assessed as zone of inhibition at 31.2 uM incubated for 2 days by cross streak plate method; settings: MTCC 1344, 48 h, time 2 day, read-out: IZ; procedure, shortened: as §1
[22] = system: Aspergillus niger; assay: Antifungal activity against Aspergillus niger MTCC 404 assessed as zone of inhibition at 15.6 uM incubated for 2 days by cross streak plate method; settings: MTCC 404, 48 h, time 2 day, read-out: IZ; procedure, shortened: as §1
[23] = system: Saccharomyces cerevisiae; assay: Antifungal activity against Saccharomyces cerevisiae MTCC 1344 assessed as zone of inhibition at 23.4 uM incubated for 2 days by cross streak plate method; settings: MTCC 1344, 48 h, time 2 day, read-out: IZ; procedure, shortened: as §1

Row | MIC [2] | MIC [6] | MIC [9] | MIC [11] | Structure (SMILES) | Activity [4] | zone of inhibition at 17.2 µM [12] | zone of inhibition at 34.5 µM [13] | zone of inhibition at 17.2 µM [14] | zone of inhibition at 25.9 µM [15] | zone of inhibition at 25.9 µM [16] | zone of inhibition at 34.5 µM [17] | other results
1 | 9 µg/mL | 8.1 µg/mL | 8.5 µg/mL | 4.4 µg/mL | O=C(CSc1nnc(-c2ccccc2OCc2cn(-c3ccc(Cl)cc3)nn2)n1Cc1ccccc1)c1ccc(Br)cc1 | inactive | – | – | – | – | – | – | zone of inhibition at 14.8 µM [1]: 2 mm; zone of inhibition at 22.2 µM [3]: 2 mm; zone of inhibition at 29.7 µM [5]: 3 mm; zone of inhibition at 29.7 µM [7]: 3 mm; zone of inhibition at 14.8 µM [8]: 1.5 mm; zone of inhibition at 22.2 µM [10]: 2 mm
2 | 6.1 µg/mL | 7.3 µg/mL | 4.1 µg/mL | 6.5 µg/mL | O=C(Sc1nnc(-c2ccccc2OCc2cn(-c3ccc(Cl)cc3)nn2)n1Cc1ccccc1)c1ccccc1 | inactive | 5 mm | 7.6 mm | 5.3 mm | 7 mm | 6 mm | 7.4 mm | –
3 | 4.5 µg/mL | 8.8 µg/mL | 3.9 µg/mL | 4.2 µg/mL | O=C(CSc1nnc(-c2ccccc2OCc2cn(-c3ccccc3)nn2)n1Cc1ccccc1)c1ccc(Br)cc1 | inactive | – | – | – | – | – | – | zone of inhibition at 31.2 µM [18]: 7.6 mm; zone of inhibition at 23.4 µM [19]: 7.4 mm; zone of inhibition at 15.6 µM [20]: 6 mm; zone of inhibition at 31.2 µM [21]: 7 mm; zone of inhibition at 15.6 µM [22]: 5 mm; zone of inhibition at 23.4 µM [23]: 6.5 mm
4 | > 45.4 µg/mL | 7.9 µg/mL | 8.4 µg/mL | 4 µg/mL | O=C(CSc1nnc(-c2ccccc2OCc2cn(-c3ccccc3)nn2)n1-c1ccccc1)c1ccc(Cl)cc1 | inactive | 2 mm | 3 mm | 2.1 mm | 3 mm | 3 mm | 3 mm | –
